{"data": "Measured values from different studies", "target": "TRAF2 and NCK-interacting protein kinase (TNIK, Homo sapiens, UniProt Q9UKE5)", "note": "Compare with care: the assays were run in different laboratories."}
{"Structure (SMILES)": "CC(=O)Nc1c(C(C)=O)c(=O)n(C)c2nc(-c3ccc(Cl)cc3Cl)c(-c3ccc(Cl)cc3)cc12", "test": "cell-free assay, competition with immobilised ligand", "conditions": "1 µM", "remaining binding": "100%"}
{"Structure (SMILES)": "C=CC(=O)N1CCC(C(=O)NCC(=O)N2CCN(c3nc(-c4cnc(N)nc4C(F)F)nc(N4CCOCC4)n3)CC2)CC1", "test": "binding, competition with immobilised ligand", "conditions": "1 µM", "remaining binding": "87%"}
{"Structure (SMILES)": "Cc1cnc(Nc2ccc(C(=O)N3CCC(N4CCCC4)CC3)cc2)nc1-c1cc2ccccc2s1", "test": "binding, competition with immobilised ligand", "conditions": "1 µM", "remaining binding": "68%"}
{"Structure (SMILES)": "C[C@@H](c1ccc(-n2cnc3c(N)ncnc32)cc1)N1CCc2nn(C)c(Cc3ccccc3)c2C1=O", "test": "binding, competition with immobilised ligand", "conditions": "0.1 µM", "remaining binding": "76%"}
{"Structure (SMILES)": "CC(C)(O)c1cncc(-c2nc3ccc(F)cc3n2C2CC2)c1", "test": "cell-free assay, competition with immobilised ligand", "conditions": "1 µM", "remaining binding": "100%"}
{"Structure (SMILES)": "CN(C)c1nccc(-c2cnn3ncccc23)n1", "test": "binding", "conditions": "1 µM", "remaining binding": "100%"}
{"Structure (SMILES)": "O=C(c1ccc(Nc2ncc(Cl)c(-c3cc4ccccc4s3)n2)cc1)N1CCC(N2CCCC2)CC1", "test": "binding, competition with immobilised ligand", "conditions": "1 µM", "remaining binding": "73%"}
{"Structure (SMILES)": "COc1ncc2cc3ccccc3nc2c1C#N", "test": "cell-free assay, competition with immobilised ligand", "conditions": "5 µM", "remaining binding": "100%"}
{"Structure (SMILES)": "O=C(Nc1c[nH]nc1C(=O)NC1CCNCC1)c1cc(F)cc(F)c1", "test": "binding, competition with immobilised ligand", "conditions": "1 µM", "remaining binding": "100%"}
{"Structure (SMILES)": "C[C@@H]1CCN(c2nccc(-c3cnn4ncccc34)n2)C1", "test": "binding", "conditions": "1 µM", "remaining binding": "90%"}
{"Structure (SMILES)": "CC(C)CC(=O)N1CCc2nc(-c3ccc(Br)cc3)nc(N(C)Cc3ccccc3)c2C1", "test": "cell-free assay, competition with immobilised ligand", "conditions": "0.1 µM", "remaining binding": "100%"}
{"Structure (SMILES)": "CN(CCCC(F)(F)F)c1nccc(-c2cnn3ncccc23)n1", "test": "binding", "conditions": "1 µM", "remaining binding": "100%"}
{"Structure (SMILES)": "CCC(=N\\O)/C(C)=C/c1ccc(F)cc1", "test": "cell-free assay, competition with immobilised ligand", "conditions": "1 µM", "remaining binding": "93%"}
{"Structure (SMILES)": "Cc1cnn2ncc(-c3ccnc(N(C)C)n3)c2c1", "test": "binding", "conditions": "1 µM", "remaining binding": "80%"}
{"Structure (SMILES)": "CC1=C(C#N)C(c2ccc3c(c2)c(NC(=O)c2ccccc2C)nn3C)C(C#N)=C(C)N1", "test": "cell-free assay, competition with immobilised ligand", "conditions": "1 µM", "remaining binding": "98%"}
{"Structure (SMILES)": "O=C(NCCCN1CCOCC1)c1ccc(Nc2nccc(-c3cc4ccccc4s3)n2)cc1", "test": "binding, competition with immobilised ligand", "conditions": "1 µM", "remaining binding": "69%"}
{"Structure (SMILES)": "N[C@@H]1CCN(c2nccc(-c3cnn4ncccc34)n2)C1", "test": "binding", "conditions": "1 µM", "remaining binding": "100%"}
{"Structure (SMILES)": "COc1cnc(Nc2cccc(S(N)(=O)=O)c2)nc1N1CCN(c2ccccc2)CC1", "test": "binding, competition with immobilised ligand", "conditions": "1 µM", "remaining binding": "75%"}
{"Structure (SMILES)": "F[C@@H]1CCN(c2nccc(-c3cnn4ncccc34)n2)C1", "test": "binding", "conditions": "1 µM", "remaining binding": "100%"}
{"Structure (SMILES)": "C[C@@H](c1cccc(C#N)c1)n1cc(Cl)cc(C(N)=O)c1=N", "test": "cell-free assay, competition with immobilised ligand", "conditions": "1 µM", "remaining binding": "56%"}
{"Structure (SMILES)": "CNC(=O)[C@@H]1CC[C@@H](n2c(-c3ccc4cnccc4c3)nc3ccc(C(=O)NCc4cccc(C(N)=O)c4)cc32)C1", "test": "binding, competition with immobilised ligand", "conditions": "1 µM", "remaining binding": "90%"}
